Results: ChEMBL document CHEMBL1149278, “Synthesis and structure-activity relationship studies for hydantoins and analogues as voltage-gated sodium channel ligands” (J Med Chem, 2004)

Assay: Displacement of [3H]BTX-B from voltage gated sodium channel in rat cerebral cortex synaptoneurosomes
Type: tissue-based
Summary of the method: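 Rat cerebral cortex synaptoneurosomes (~1 mg protein), stored frozen at –70 °C, thawed and resuspended in HEPES incubation buffer. […] Filtration assay; nonspecific binding defined with 300 μM veratridine. Triplicates, DPH control run alongside. IC50 by Probit analysis, using only points with 10–90% inhibition.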

Structure (SMILES)	IC50
CCC1(c2ccccc2)NC(=O)NC1=O (stereo not given)	> 200 µM
CCOC(=O)C(O)(CC)c1ccccc1 (stereo not given)	> 200 µM
CCC1(c2ccccc2)NC(=O)N(S(C)(=O)=O)C1=O (stereo not given)	> 500 µM
CCCCCCCC(N)(C(=O)O)c1ccccc1 (stereo not given)	300 µM
CCCCCC(O)(C(N)=O)c1ccccc1 (stereo not given)	178 µM
CCCCCCCCCC(N)(C(=O)O)c1ccccc1 (stereo not given)	274 µM
CCC(OCCCc1ccccc1)(C(=O)NCCCc1ccccc1)c1ccccc1 (stereo not given)	4.3 µM
CCCCCCCCCC(O)(C(N)=O)c1ccccc1 (stereo not given)	6.5 µM
O=C1NC(c2ccccc2)(c2ccccc2)C(=O)N1CN1CCN(C(c2ccccc2)c2ccccc2)CC1	4.5 µM
CCCC1(c2ccccc2)OC(=O)NC1=O (stereo not given)	448 µM
CCCCCC1(c2ccccc2)NC(=O)N(S(C)(=O)=O)C1=O (stereo not given)	112 µM
CCCCCCCCCC(O)(C(=O)O)c1ccccc1 (stereo not given)	84 µM
CCC1(c2ccccc2)NC(=O)N(S(=O)(=O)c2ccc(C)cc2)C1=O (stereo not given)	51 µM
CCCCCCCC(O)(C(=O)O)c1ccccc1 (stereo not given)	> 500 µM
CCC(O)(C(N)=O)c1ccccc1 (stereo not given)	> 500 µM
CCC1(c2ccccc2)NC(=O)N(CCN2CCN(C(c3ccccc3)c3ccccc3)CC2)C1=O (stereo not given)	1.1 µM
O=C1NC(c2ccccc2)(c2ccccc2)C(=O)N1CCN1CCN(C(c2ccccc2)c2ccccc2)CC1	0.22 µM
CC(O)(C(=O)N1CCN(C(c2ccccc2)c2ccccc2)CC1)c1ccccc1 (stereo not given)	6.3 µM
CCC(O)(C(=O)O)c1ccccc1 (stereo not given)	> 500 µM
CCCCCCCC(O)(C(=O)OCC)c1ccccc1 (stereo not given)	36 µM
CCCCCC(O)(C(=O)NCCc1ccccc1)c1ccccc1 (stereo not given)	5 µM
CCCCCC(O)(C(=O)NCCCc1ccccc1)c1ccccc1 (stereo not given)	2.5 µM
CCCCCCCC1(c2ccccc2)NC(=O)N(CN2CCN(C(c3ccccc3)c3ccccc3)CC2)C1=O (stereo not given)	2.2 µM
CCC(N)(C(=O)O)c1ccccc1 (stereo not given)	> 500 µM
CCCCCC(N)(C(=O)O)c1ccccc1 (stereo not given)	> 500 µM

Structure (SMILES)	IC50
CCCC(O)(C(=O)O)c1ccccc1 (stereo not given)	> 500 µM
CCCCCC(O)(C(=O)O)c1ccccc1 (stereo not given)	> 500 µM
CCCCCCCC(O)(C(N)=O)c1ccccc1 (stereo not given)	9 µM
CCCCCC1(c2ccccc2)NC(=O)NC1=O (stereo not given)	39 µM
CCCC1(c2ccccc2)NC(=O)NC1=O (stereo not given)	162 µM
CCCCCC1(c2ccccc2)NC(=O)N(Cc2ccccc2)C1=O (stereo not given)	6.9 µM
CCC(O)(C(=O)NCCC(c1ccccc1)c1ccccc1)c1ccccc1 (stereo not given)	35 µM
CCCCCC1(c2ccccc2)NC(=O)N(CN2CCN(C(c3ccccc3)c3ccccc3)CC2)C1=O (stereo not given)	1.3 µM
CCCCCCCCCC1(c2ccccc2)NC(=O)N(Cc2ccccc2)C1=O (stereo not given)	5.1 µM
CCCCCC1(c2ccccc2)OC(=O)NC1=O (stereo not given)	112 µM
CCC1(c2ccccc2)NC(=O)N(CN2CCN(C(c3ccccc3)c3ccccc3)CC2)C1=O (stereo not given)	3.3 µM
CCCCCCCC1(c2ccccc2)OC(=O)NC1=O (stereo not given)	30 µM
CCCCCCCC1(c2ccccc2)NC(=O)N(S(C)(=O)=O)C1=O (stereo not given)	13 µM
CCC(O)(C(=O)NCCc1ccccc1)c1ccccc1 (stereo not given)	30 µM
CCC(O)(C(=O)NCCCc1ccccc1)c1ccccc1 (stereo not given)	8.2 µM
CCCCCCCCCC1(c2ccccc2)NC(=O)N(S(C)(=O)=O)C1=O (stereo not given)	11 µM
CCCCCCCCCC1(c2ccccc2)OC(=O)NC1=O (stereo not given)	11 µM
CCCCC1(c2ccccc2)NC(=O)NC1=O (stereo not given)	103 µM
CCCCCCCCCC1(c2ccccc2)NC(=O)NC1=O (stereo not given)	5 µM
CCCC1(c2ccccc2)NC(=O)N(S(C)(=O)=O)C1=O (stereo not given)	500 µM
CCCCCCCC1(c2ccccc2)NC(=O)NC1=O (stereo not given)	5 µM
CCCCCC(O)(C(=O)N1CCN(C(c2ccccc2)c2ccccc2)CC1)c1ccccc1 (stereo not given)	4.8 µM
CCCC(O)(C(N)=O)c1ccccc1 (stereo not given)	500 µM
CCCCCC(O)(C(=O)NCCC(c1ccccc1)c1ccccc1)c1ccccc1 (stereo not given)	5.3 µM
CC(O)(C(N)=O)c1ccccc1 (stereo not given) [ATROLACTAMIDE]	> 500 µM
